Data reported in ChEMBL document CHEMBL1126990, “Design and synthesis of 18F-labeled neurotoxic analogs of MPTP” (J Med Chem, 1993).

Legend:
Format in all cases: ADME
Rattus norvegicus = species on record: Rattus norvegicus; assay: Maximal rate (Vmax) for oxidation by rat liver MAO (results are means of number of separate experiments, n=5)
How it was run: (§1)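 Rat liver MAO (crude P2 mitochondrial fraction from adult male Wistar rats, in pH 7.4 phosphate buffer) incubated with substrate at 30 μM to 5 mM; colorimetric detection of H2O2 formed. Blanks contained 0.1 mM pargyline. Vmax and Km from linear regression of Lineweaver-Burk plots; means ± SE of n separate experiments; ANOVA with post-hoc Scheffe test.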

[1] = separate experiments, n=5); how it was run: as §1
[2] = Ratio between Vmax and Km; how it was run: as §1

Compound: CN1CC=C(c2ccccc2)CC1
- Vmax (Rattus norvegicus): 218 nM hr-1 (mg of protein)-1
- Km [1]: 90 µM
- Ratio [2]: 2.42
